Values after ≈ are worked out from the molar mass of the structure shown.
Columns and labels:
[1] = test system: Streptococcus pneumoniae; assay: Antibacterial activity against fluoroquinolone, dye-resistant Streptococcus pneumoniae M45 overexpressing patA, patB by standardized agar doubling dilution method; assay type: functional
Procedure, shortened: (§1)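 MIC by agar doubling dilution following BSAC guidelines. Strains grown in brain heart infusion broth 24 h at 37°C in 5% CO2. Where an efflux pump inhibitor applies, MIC redetermined with reserpine at 20 μg/ml or sodium orthovanadate at 50 μM. Synergy taken as a fall in MIC of ≥2 dilutions with inhibitor present. Dye resistance defined relative to R6 (both dyes ≥2 dilutions higher).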

[2] = test system: Streptococcus pneumoniae; assay: Antibacterial activity against Streptococcus pneumoniae M50B overexpressing patA, patB and inactivated patB with single mutation by standardized agar doubling dilution method in presence of 20 ug/ml reserpine efflux pump inhibitor; assay type: functional
Procedure, shortened: (§2)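 MICs were determined by BSAC agar doubling dilution in the presence of reserpine at 20 μg/ml. Strains were grown in BHI broth for 24 h at 37°C in 5% CO2, with R6 as control. Synergy was defined as an MIC drop of ≥2 dilutions with the inhibitor.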

[3] = test system: Streptococcus pneumoniae; assay: Antibacterial activity against Streptococcus pneumoniae M309 overexpressing patA, patB and inactivated patB with single mutation by standardized agar doubling dilution method in presence of 20 ug/ml reserpine efflux pump inhibitor; assay type: functional
Procedure, shortened: (§3)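 MICs determined by BSAC standardized agar doubling dilution. Strains were grown in brain heart infusion broth for 24 h at 37°C in 5% CO2. Inhibitor arms had reserpine at 20 μg/ml or sodium orthovanadate at 50 μM in the agar. Mutants were made by transforming magellan2 insertion amplimers into clinical isolates and selecting on spectinomycin 100 mg/liter, with a no-DNA spontaneous-mutation control.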

[4] = test system: Streptococcus pneumoniae; assay: Antibacterial activity against Streptococcus pneumoniae M301 overexpressing patA, patB and inactivated patA with single mutation by standardized agar doubling dilution method in presence of 50 uM sodium orthovanadate efflux pump inhibitor; assay type: functional; procedure, shortened: as §3
[5] = test system: Streptococcus pneumoniae; assay: Antibacterial activity against fluoroquinolone, dye-resistant Streptococcus pneumoniae M74 overexpressing patA, patB by standardized agar doubling dilution method in presence of 20 ug/ml reserpine efflux pump inhibitor; assay type: functional; procedure, shortened: as §1
[6] = test system: Streptococcus pneumoniae; assay: Antibacterial activity against Streptococcus pneumoniae M87A overexpressing patA, patB and inactivated patA with single mutation by standardized agar doubling dilution method in presence of 50 uM sodium orthovanadate efflux pump inhibitor; assay type: functional
Procedure, shortened: (§4)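 MICs were determined by BSAC agar doubling dilution in the presence of sodium orthovanadate at 50 μM. Cultures were grown in BHI broth for 24 h at 37°C in 5% CO2, with R6 as control. Synergy was defined as an MIC reduction of ≥2 dilutions with the inhibitor present.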

[7] = test system: Streptococcus pneumoniae; assay: Antibacterial activity against Streptococcus pneumoniae M87B overexpressing patA, patB and inactivated patB with single mutation by standardized agar doubling dilution method in presence of 50 uM sodium orthovanadate efflux pump inhibitor; assay type: functional; procedure, shortened: as §4
[8] = test system: Streptococcus pneumoniae; assay: Antibacterial activity against fluoroquinolone-resistant Streptococcus pneumoniae by standardized agar doubling dilution method in presence of 20 ug/ml reserpine efflux pump inhibitor; assay type: functional; procedure, shortened: as §1
[9] = test system: Streptococcus pneumoniae; assay: Antibacterial activity against Streptococcus pneumoniae M46B overexpressing patA, patB and inactivated patB with single mutation by standardized agar doubling dilution method in presence of 50 uM sodium orthovanadate efflux pump inhibitor; assay type: functional; procedure, shortened: as §4
[10] = test system: Streptococcus pneumoniae; assay: Antibacterial activity against wild-type Streptococcus pneumoniae R6 by standardized agar doubling dilution method in presence of 50 uM sodium orthovanadate efflux pump inhibitor
[11] = test system: Streptococcus pneumoniae; assay: Antibacterial activity against Streptococcus pneumoniae M87B overexpressing patA, patB and inactivated patB with single mutation by standardized agar doubling dilution method; assay type: functional
Procedure, shortened: (§5)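 MICs were determined by agar doubling dilution following BSAC guidelines, with no efflux inhibitor. Strains were grown in brain heart infusion broth for 24 h at 37°C in 5% CO2. Species identity was confirmed by Gram stain, optochin sensitivity and capsule test. Control strain R6 was tested alongside.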

[12] = test system: Streptococcus pneumoniae; assay: Antibacterial activity against Streptococcus pneumoniae M45A overexpressing patA, patB and inactivated patA with single mutation by standardized agar doubling dilution method in presence of 20 ug/ml reserpine efflux pump inhibitor; assay type: functional; procedure, shortened: as §2
[13] = test system: Streptococcus pneumoniae; assay: Antibacterial activity against Streptococcus pneumoniae M311 overexpressing patA, patB and inactivated patA with single mutation by standardized agar doubling dilution method in presence of 50 uM sodium orthovanadate efflux pump inhibitor; assay type: functional; procedure, shortened: as §3
[14] = test system: Streptococcus pneumoniae; assay: Antibacterial activity against fluoroquinolone-resistant Streptococcus pneumoniae M83 FQ-R overexpressing patA, patB by standardized agar doubling dilution method; assay type: functional
Procedure, shortened: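 Clinical S. pneumoniae isolates grown in BHI broth 24 h at 37°C in 5% CO2. MICs by agar doubling dilution per BSAC guidelines, alone or with efflux inhibitor reserpine (20 μg/ml) or sodium orthovanadate (50 μM). Synergy defined as ≥2-dilution MIC reduction in presence of inhibitor.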

[15] = test system: Streptococcus pneumoniae; assay: Antibacterial activity against Streptococcus pneumoniae M301 overexpressing patA, patB and inactivated patA with single mutation by standardized agar doubling dilution method in presence of 20 ug/ml reserpine efflux pump inhibitor; assay type: functional; procedure, shortened: as §3
[16] = test system: Streptococcus pneumoniae; assay: Antibacterial activity against Streptococcus pneumoniae M45A overexpressing patA, patB and inactivated patA with single mutation by standardized agar doubling dilution method in presence of 50 uM sodium orthovanadate efflux pump inhibitor; assay type: functional; procedure, shortened: as §4
[17] = test system: Streptococcus pneumoniae; assay: Antibacterial activity against Streptococcus pneumoniae M86A overexpressing patA, patB and inactivated patA with single mutation by standardized agar doubling dilution method; assay type: functional; procedure, shortened: as §5
[18] = test system: Streptococcus pneumoniae; assay: Antibacterial activity against Streptococcus pneumoniae M87A overexpressing patA, patB and inactivated patA with single mutation by standardized agar doubling dilution method in presence of 20 ug/ml reserpine efflux pump inhibitor; assay type: functional; procedure, shortened: as §2
[19] = test system: Streptococcus pneumoniae; assay: Antibacterial activity against Streptococcus pneumoniae M86B overexpressing patA, patB and inactivated patB with single mutation by standardized agar doubling dilution method; assay type: functional; procedure, shortened: as §5
[20] = test system: Streptococcus pneumoniae; assay: Antibacterial activity against fluoroquinolone, dye-resistant Streptococcus pneumoniae M50 overexpressing patA, patB by standardized agar doubling dilution method in presence of 50 uM sodium orthovanadate efflux pump inhibitor; assay type: functional; procedure, shortened: as §1
[21] = test system: Streptococcus pneumoniae; assay: Antibacterial activity against Streptococcus pneumoniae M316 overexpressing patA, patB and inactivated patA with single mutation by standardized agar doubling dilution method in presence of 50 uM sodium orthovanadate efflux pump inhibitor; assay type: functional; procedure, shortened: as §4
[22] = test system: Streptococcus pneumoniae; assay: Antibacterial activity against fluoroquinolone-resistant Streptococcus pneumoniae M98 FQ-R overexpressing patA, patB by standardized agar doubling dilution method in presence of 20 ug/ml reserpine efflux pump inhibitor; assay type: functional
Procedure, shortened: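 MIC by agar doubling dilution per BSAC guidelines; strains pregrown in brain heart infusion broth 24 h, 37°C, 5% CO2. MICs measured alone and with efflux pump inhibitors reserpine (20 μg/ml) or sodium orthovanadate (50 μM); synergy defined as ≥2-dilution MIC reduction in presence of inhibitor.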

[23] = test system: Streptococcus pneumoniae; assay: Antibacterial activity against Streptococcus pneumoniae M302 overexpressing patA, patB and inactivated patA with single mutation by standardized agar doubling dilution method in presence of 20 ug/ml reserpine efflux pump inhibitor; assay type: functional; procedure, shortened: as §3
[24] = test system: Streptococcus pneumoniae; assay: Antibacterial activity against Streptococcus pneumoniae M306 overexpressing patA, patB and inactivated patB with single mutation by standardized agar doubling dilution method in presence of 50 uM sodium orthovanadate efflux pump inhibitor; assay type: functional; procedure, shortened: as §3
[25] = test system: Streptococcus pneumoniae; assay: Antibacterial activity against Streptococcus pneumoniae M298 overexpressing patA, patB and inactivated patA with single mutation by standardized agar doubling dilution method in presence of 50 uM sodium orthovanadate efflux pump inhibitor; assay type: functional; procedure, shortened: as §3
[26] = test system: Streptococcus pneumoniae; assay: Antibacterial activity against Streptococcus pneumoniae M319 overexpressing patA, patB and inactivated patB with single mutation by standardized agar doubling dilution method in presence of 50 uM sodium orthovanadate efflux pump inhibitor; assay type: functional; procedure, shortened: as §4

| Structure (SMILES) | MIC [1] [µg/mL] | MIC [2] [µg/mL] | MIC [3] [µg/mL] | MIC [4] [µg/mL] | MIC [5] [µg/mL] | MIC [6] [µg/mL] | MIC [7] [µg/mL] | MIC90 [8] [µg/mL] | MIC [9] [µg/mL] | MIC [10] [µg/mL] | MIC [11] [µg/mL] | MIC [12] [µg/mL] | MIC [13] [µg/mL] | MIC [14] [µg/mL] | MIC [15] [µg/mL] | MIC [16] [µg/mL] | MIC [17] [µg/mL] | MIC [18] [µg/mL] | MIC [19] [µg/mL] | MIC [20] [µg/mL] | also measured |
| --- | --- | --- | --- | --- | --- | --- | --- | --- | --- | --- | --- | --- | --- | --- | --- | --- | --- | --- | --- | --- | --- |
| O=C(O)c1cn(C2CC2)c2cc(N3CCNCC3)c(F)cc2c1=O [CIPROFLOXACIN] | 4 (≈ 12.1 µM) | 4 | 1 | 8 | 32 | 8 | 8 | 4 | 0.12 | 0.25 | 8 (≈ 24.1 µM) | 1 | 4 | 64 (≈ 193 µM) | 8 | 1 | 1 (≈ 3.02 µM) | 8 | 1 (≈ 3.02 µM) | 32 | MIC [21]: 8 µg/mL; MIC [22]: 2 µg/mL; MIC [23]: 4 µg/mL; MIC [24]: 4 µg/mL; MIC [25]: 8 µg/mL; MIC [26]: 16 µg/mL |
| CC[n+]1c(-c2ccccc2)c2cc(N)ccc2c2ccc(N)cc21.[Br-] [HOMIDIUM BROMIDE] | 4 | 0.5 | 0.5 | 0.25 | 0.5 | 0.5 | 0.5 | 0.5 | 0.5 | 0.12 | 0.5 | 0.5 | 8 | 8 | 0.5 | 0.5 | 0.5 | 0.5 | 0.5 | 1 | MIC [21]: 0.5 µg/mL; MIC [22]: 0.12 µg/mL; MIC [23]: 0.5 µg/mL; MIC [24]: 0.5 µg/mL; MIC [25]: 0.5 µg/mL; MIC [26]: 0.5 µg/mL |
